Assay results gathered from unrelated publications.
PDE3A: cGMP-inhibited 3',5'-cyclic phosphodiesterase 3A (PDE3A, Homo sapiens, UniProt Q14432)
ATXN3: Ataxin-3 (ATXN3, Homo sapiens, UniProt P54252)

CCN(CC)CCCC[C@H](NC(=O)[C@H](CC(C)C)NC(=O)[C@H](C)NC(=O)[C@H](Cc1ccccc1)NC(=O)c1ccc(C(C)(C)C)cc1)C(=O)N[C@@H](CO)C(=O)OC — inhibition (Nociceptin receptor (OPRL1, Homo sapiens, UniProt P41146); ligand displacement, radioligand; 10 µM): 23%
C[C@@H]1CCCN1CCCCOc1ccc2occc(=O)c2c1 — inhibition (Bile salt-activated lipase (Homo sapiens, UniProt P19835); enzyme activity, inhibitor, fluorescence; 10 µM): 6%
Cn1cc(-c2cc(F)cc(N3CCn4c(cc5c4CCCC5)C3=O)c2CO)cc(Nc2ccc(N3CCN(C4COC4)CC3)cn2)c1=O — inhibition (Serine/threonine-protein kinase TAO2 (TAOK2, Homo sapiens, UniProt Q9UL54); enzyme activity, inhibitor; 0.1 µM): 7%
C#Cc1n[nH]c2c(-c3cn([C@@H](C)c4ccccc4)c(=O)[nH]c3=O)cc(F)cc12 — inhibition (Phosphatidylinositol 4-phosphate 3-kinase C2 domain-containing subunit alpha (PIK3C2A, Homo sapiens, UniProt O00443); enzyme activity, inhibitor; 0.1 µM): 11.7%
COc1cc(Nc2ncc(F)c(Nc3ccc4c(n3)NC(=O)C(C)(C)O4)n2)cc(OC)c1OC — inhibition (Serine/threonine-protein kinase RIO2 (RIOK2, Homo sapiens, UniProt Q9BVS4); binding; 10 µM): 83%
c1ccc(C(NCCNC(c2ccccc2)c2ccccc2)c2ccccc2)cc1 — inhibition (PDE3A; cell-free assay, inhibitor; 10 µM): 0%
CN(C)C(=O)COC(=O)Cc1ccc(OC(=O)c2ccc(NC(=N)N)cc2)cc1 — inhibition (ATXN3; enzyme activity, inhibitor; 10 µM): 3%
O=C(Nc1cccnn1)N1CCN([C@@H]2CCOc3cc(C(F)(F)F)ccc32)CC1 — inhibition (PDE3A; cell-free assay; 20 µM): 4%
C#Cc1n[nH]c2c(-c3cn([C@@H](C)c4ccccn4)c(=O)[nH]c3=O)cc(F)cc12 — inhibition (Phosphatidylinositol 3-kinase catalytic subunit type 3 (PIK3C3, Homo sapiens, UniProt Q8NEB9); enzyme activity, inhibitor; 0.1 µM): 8.6%
N=C(N)c1ccc2cc(OC(=O)c3ccc(N=C(N)N)cc3)ccc2c1 — inhibition (ATXN3; enzyme activity, inhibitor; 10 µM): 0%
Cn1cc(-c2cccc(N3CCc4c(sc5c4CC(C)(C)C5)C3=O)c2CO)cc(Nc2ccncn2)c1=O — inhibition (Leucine-rich repeat serine/threonine-protein kinase 2 (LRRK2, Homo sapiens, UniProt Q5S007, G2019S); enzyme activity, inhibitor; 1 µM): -15%
